Results published in ChEMBL document CHEMBL1806394, “Synthesis, in vitro evaluation and molecular docking studies of new triazole derivatives as antifungal agents” (2011).
≈ marks a conversion by molar mass, not a printed value.

How the values were obtained:
Format in all cases: functional
Candida parapsilosis = experiment: Antifungal activity against Candida parapsilosis by micro-broth dilution method; settings: Lodderomyces parapsilosis
Summary of the method: (§1)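 MIC80 determined by broth microdilution following NCCLS methods. C. albicans SC5314 and Y0109 and C. neoformans BLS108 served as quality-control strains and were included in every assay. Fluconazole, itraconazole, voriconazole and amphotericin B were run as positive controls.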

Candida albicans [1] = experiment: Antifungal activity against Candida albicans SC5314 by micro-broth dilution method; summary of the method: as §1
Cryptococcus neoformans = experiment: Antifungal activity against Cryptococcus neoformans BLS108 by micro-broth dilution method; summary of the method: as §1
Trichophyton rubrum = experiment: Antifungal activity against Trichophyton rubrum by micro-broth dilution method; summary of the method: as §1
Candida tropicalis = experiment: Antifungal activity against Candida tropicalis by micro-broth dilution method; summary of the method: as §1
Kluyveromyces marxianus = experiment: Antifungal activity against Candida kefyr by micro-broth dilution method
Aspergillus fumigatus = experiment: Antifungal activity against Aspergillus fumigatus by micro-broth dilution method; summary of the method: as §1
Candida albicans [2] = experiment: Antifungal activity against Candida albicans Y0109 by micro-broth dilution method; summary of the method: as §1

SMILES	MIC80 (Candida parapsilosis) [µg/mL]	MIC80 (Candida albicans [1]) [µg/mL]	MIC80 (Cryptococcus neoformans) [µg/mL]	MIC80 (Trichophyton rubrum) [µg/mL]	MIC80 (Candida tropicalis) [µg/mL]	MIC80 (Kluyveromyces marxianus) [µg/mL]	MIC80 (Aspergillus fumigatus) [µg/mL]	MIC80 (Candida albicans [2]) [µg/mL]
O=C(/C=C/c1cccc(Br)c1)Nc1ccc(-n2cnn(CC(O)(Cn3cncn3)c3ccc(F)cc3F)c2=O)cc1 (single isomer, unassigned)	16 (≈ 25.7 µM)	1 (≈ 1.61 µM)	16 (≈ 25.7 µM)	> 64	1 (≈ 1.61 µM)	> 64	> 64	1 (≈ 1.61 µM)
O=C(Nc1ccc(-n2cnn(CC(O)(Cn3cncn3)c3ccc(F)cc3F)c2=O)cc1)c1ccc(F)cc1 (single isomer, unassigned)	0.0625 (≈ 0.117 µM)	0.0625 (≈ 0.117 µM)	64 (≈ 120 µM)	16 (≈ 29.9 µM)	0.0625 (≈ 0.117 µM)	4 (≈ 7.47 µM)	> 64	1 (≈ 1.87 µM)
Cc1ccc(C(=O)Nc2ccc(-n3cnn(CC(O)(Cn4cncn4)c4ccc(F)cc4F)c3=O)cc2)c(C)c1 (single isomer, unassigned)	0.0625 (≈ 0.115 µM)	0.0625 (≈ 0.115 µM)	> 64	> 64	1 (≈ 1.83 µM)	64 (≈ 117 µM)	> 64	0.0625 (≈ 0.115 µM)
C[C@@H]1[C@H](O)[C@@H](C)/C=C/C=C/C=C/C=C/C=C/C=C/C=C/[C@H](O[C@@H]2O[C@H](C)[C@@H](O)[C@H](N)[C@@H]2O)C[C@@H]2O[C@](O)(C[C@@H](O)C[C@@H](O)[C@H](O)CC[C@@H](O)C[C@@H](O)CC(=O)O[C@H]1C)C[C@H](O)[C@H]2C(=O)O [AMPHOTERICIN B]	0.25 (≈ 0.271 µM)	0.25 (≈ 0.271 µM)	1 (≈ 1.08 µM)	4 (≈ 4.33 µM)	1 (≈ 1.08 µM)	0.25 (≈ 0.271 µM)	1 (≈ 1.08 µM)	0.25 (≈ 0.271 µM)
CCC(C)n1ncn(-c2ccc(N3CCN(c4ccc(OCC5COC(Cn6cncn6)(c6ccc(Cl)cc6Cl)O5)cc4)CC3)cc2)c1=O (centres undefined) [ITRACONAZOLE]	0.0625 (≈ 0.0886 µM)	0.0625 (≈ 0.0886 µM)	0.0625 (≈ 0.0886 µM)	0.0625 (≈ 0.0886 µM)	0.0625 (≈ 0.0886 µM)	0.0625 (≈ 0.0886 µM)	0.0625 (≈ 0.0886 µM)	0.0625 (≈ 0.0886 µM)
O=C(/C=C/c1ccc(Cl)cc1)Nc1ccc(-n2cnn(CC(O)(Cn3cncn3)c3ccc(F)cc3F)c2=O)cc1 (single isomer, unassigned)	> 64	4 (≈ 6.92 µM)	> 64	> 64	> 64	> 64	> 64	16 (≈ 27.7 µM)
C[C@@H](c1ncncc1F)[C@](O)(Cn1cncn1)c1ccc(F)cc1F [VORICONAZOLE]	0.0039 (≈ 0.0112 µM)	0.0039 (≈ 0.0112 µM)	0.0039 (≈ 0.0112 µM)	0.0156 (≈ 0.0447 µM)	0.0039 (≈ 0.0112 µM)	0.0039 (≈ 0.0112 µM)	0.0039 (≈ 0.0112 µM)	0.0039 (≈ 0.0112 µM)
Cc1cccc(C(=O)Nc2ccc(-n3cnn(CC(O)(Cn4cncn4)c4ccc(F)cc4F)c3=O)cc2)c1 (single isomer, unassigned)	0.0625 (≈ 0.118 µM)	0.0625 (≈ 0.118 µM)	> 64	> 64	1 (≈ 1.88 µM)	> 64	> 64	0.0625 (≈ 0.118 µM)
O=C(/C=C/c1ccc(F)cc1)Nc1ccc(-n2cnn(CC(O)(Cn3cncn3)c3ccc(F)cc3F)c2=O)cc1 (single isomer, unassigned)	> 64	> 64	> 64	> 64	> 64	> 64	> 64	> 64
O=C(Nc1ccc(-n2cnn(CC(O)(Cn3cncn3)c3ccc(F)cc3F)c2=O)cc1)c1ccccc1Br (single isomer, unassigned)	1 (≈ 1.68 µM)	1 (≈ 1.68 µM)	16 (≈ 26.8 µM)	> 64	4 (≈ 6.71 µM)	> 64	> 64	4 (≈ 6.71 µM)
Cc1ccc(/C=C/C(=O)Nc2ccc(-n3cnn(CC(O)(Cn4cncn4)c4ccc(F)cc4F)c3=O)cc2)cc1 (single isomer, unassigned)	> 64	1 (≈ 1.79 µM)	> 64	> 64	4 (≈ 7.17 µM)	> 64	> 64	4 (≈ 7.17 µM)
O=C(/C=C/c1ccc(Br)cc1)Nc1ccc(-n2cnn(CC(O)(Cn3cncn3)c3ccc(F)cc3F)c2=O)cc1 (single isomer, unassigned)	1 (≈ 1.61 µM)	1 (≈ 1.61 µM)	> 64	> 64	> 64	> 64	> 64	4 (≈ 6.43 µM)
COc1ccc(/C=C/C(=O)Nc2ccc(-n3cnn(CC(O)(Cn4cncn4)c4ccc(F)cc4F)c3=O)cc2)cc1 (single isomer, unassigned)	> 64	4 (≈ 6.97 µM)	> 64	> 64	> 64	> 64	> 64	> 64
COc1ccc(C(=O)Nc2ccc(-n3cnn(CC(O)(Cn4cncn4)c4ccc(F)cc4F)c3=O)cc2)cc1 (single isomer, unassigned)	1 (≈ 1.83 µM)	1 (≈ 1.83 µM)	> 64	> 64	4 (≈ 7.31 µM)	16 (≈ 29.2 µM)	> 64	1 (≈ 1.83 µM)
O=C(/C=C/c1ccccc1[N+](=O)[O-])Nc1ccc(-n2cnn(CC(O)(Cn3cncn3)c3ccc(F)cc3F)c2=O)cc1 (single isomer, unassigned)	1 (≈ 1.7 µM)	1 (≈ 1.7 µM)	> 64	> 64	1 (≈ 1.7 µM)	> 64	> 64	1 (≈ 1.7 µM)
CCCc1ccc(C(=O)Nc2ccc(-n3cnn(CC(O)(Cn4cncn4)c4ccc(F)cc4F)c3=O)cc2)cc1 (single isomer, unassigned)	4 (≈ 7.15 µM)	0.0039 (≈ 0.00697 µM)	> 64	> 64	1 (≈ 1.79 µM)	> 64	> 64	1 (≈ 1.79 µM)
O=C(Nc1ccc(-n2cnn(CC(O)(Cn3cncn3)c3ccc(F)cc3F)c2=O)cc1)c1ccc(Cl)cc1Cl (single isomer, unassigned)	0.0156 (≈ 0.0266 µM)	0.0625 (≈ 0.107 µM)	> 64	> 64	0.25 (≈ 0.426 µM)	4 (≈ 6.82 µM)	> 64	0.0625 (≈ 0.107 µM)
O=C(Nc1ccc(-n2cnn(CC(O)(Cn3cncn3)c3ccc(F)cc3F)c2=O)cc1)c1ccc(Cl)cc1 (single isomer, unassigned)	1 (≈ 1.81 µM)	1 (≈ 1.81 µM)	0.0625 (≈ 0.113 µM)	> 64	1 (≈ 1.81 µM)	1 (≈ 1.81 µM)	> 64	1 (≈ 1.81 µM)
CC(C)c1ccc(C(=O)Nc2ccc(-n3cnn(CC(O)(Cn4cncn4)c4ccc(F)cc4F)c3=O)cc2)cc1 (single isomer, unassigned)	4 (≈ 7.15 µM)	4 (≈ 7.15 µM)	> 64	> 64	4 (≈ 7.15 µM)	> 64	> 64	4 (≈ 7.15 µM)
Cc1cccc(/C=C/C(=O)Nc2ccc(-n3cnn(CC(O)(Cn4cncn4)c4ccc(F)cc4F)c3=O)cc2)c1C (single isomer, unassigned)	> 64	1 (≈ 1.75 µM)	> 64	> 64	16 (≈ 28 µM)	> 64	> 64	4 (≈ 7 µM)
N#Cc1cccc(/C=C/C(=O)Nc2ccc(-n3cnn(CC(O)(Cn4cncn4)c4ccc(F)cc4F)c3=O)cc2)c1 (single isomer, unassigned)	16 (≈ 28.1 µM)	16 (≈ 28.1 µM)	> 64	> 64	64 (≈ 113 µM)	> 64	> 64	16 (≈ 28.1 µM)
O=C(Nc1ccc(-n2cnn(CC(O)(Cn3cncn3)c3ccc(F)cc3F)c2=O)cc1)c1cccc(Br)c1 (single isomer, unassigned)	16 (≈ 26.8 µM)	4 (≈ 6.71 µM)	> 64	> 64	16 (≈ 26.8 µM)	64 (≈ 107 µM)	> 64	16 (≈ 26.8 µM)
CCCCc1ccc(C(=O)Nc2ccc(-n3cnn(CC(O)(Cn4cncn4)c4ccc(F)cc4F)c3=O)cc2)cc1 (single isomer, unassigned)	0.0625 (≈ 0.109 µM)	0.0156 (≈ 0.0272 µM)	> 64	> 64	0.25 (≈ 0.436 µM)	> 64	> 64	0.0156 (≈ 0.0272 µM)
O=C(/C=C/c1ccc([N+](=O)[O-])cc1)Nc1ccc(-n2cnn(CC(O)(Cn3cncn3)c3ccc(F)cc3F)c2=O)cc1 (single isomer, unassigned)	1 (≈ 1.7 µM)	> 64	> 64	> 64	> 64	> 64	> 64	> 64
OC(Cn1cncn1)(Cn1cncn1)c1ccc(F)cc1F [FLUCONAZOLE]	0.25 (≈ 0.816 µM)	0.25 (≈ 0.816 µM)	1 (≈ 3.27 µM)	1 (≈ 3.27 µM)	1 (≈ 3.27 µM)	4 (≈ 13.1 µM)	> 64	0.25 (≈ 0.816 µM)
O=C(Nc1ccc(-n2cnn(CC(O)(Cn3cncn3)c3ccc(F)cc3F)c2=O)cc1)c1ccc(OC(F)(F)F)cc1 (single isomer, unassigned)	1 (≈ 1.66 µM)	0.25 (≈ 0.416 µM)	> 64	4 (≈ 6.65 µM)	64 (≈ 106 µM)	> 64	> 64	1 (≈ 1.66 µM)
O=C(/C=C/c1cccc([N+](=O)[O-])c1)Nc1ccc(-n2cnn(CC(O)(Cn3cncn3)c3ccc(F)cc3F)c2=O)cc1 (single isomer, unassigned)	0.0039 (≈ 0.00663 µM)	0.00024 (≈ 0.000408 µM)	> 64	64 (≈ 109 µM)	0.25 (≈ 0.425 µM)	16 (≈ 27.2 µM)	> 64	0.00024 (≈ 0.000408 µM)
O=C(Nc1ccc(-n2cnn(CC(O)(Cn3cncn3)c3ccc(F)cc3F)c2=O)cc1)c1cccc(Cl)c1 (single isomer, unassigned)	0.00024 (≈ 0.000435 µM)	0.00024 (≈ 0.000435 µM)	16 (≈ 29 µM)	> 64	1 (≈ 1.81 µM)	4 (≈ 7.25 µM)	> 64	0.00024 (≈ 0.000435 µM)
